system: PC-3; test: Inhibition of prostate cancer (PC-3) cell proliferation; type: functional, cell-based; conditions: Homo sapiens
Outline: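 PC-3 cells, 8000/well, grown in RPMI 1640 with 10% FBS at 37 °C, 5% CO2. Exposed to the test agent in 10% FBS-supplemented RPMI 1640 for 48 h in six replicates. MTT at 0.5 mg/mL then added for 2 h at 37 °C, reduced dye dissolved in DMSO, absorbance read at 570 nm. IC50 taken from cell viability.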

SMILES | IC50
COc1cc2nc(N3CCN(C(=O)c4ccc(C(F)(F)F)cc4)CC3)nc(N)c2cc1OC | > 100 µM
COc1ccc(S(=O)(=O)N2CCN(c3nc(N)c4cc(OC)c(OC)cc4n3)CC2)cc1 | 39 µM
COc1cc2nc(N3CCN(S(=O)(=O)c4cccc(C(=O)O)c4)CC3)nc(N)c2cc1OC | 53 µM
COc1cc2nc(N3CCN(S(=O)(=O)c4ccc(Cl)s4)CC3)nc(N)c2cc1OC | 25 µM
COc1cc2nc(N3CCN(S(=O)(=O)c4ccc(N)cc4N)CC3)nc(N)c2cc1OC | 67 µM
COc1cc2nc(N3CCN(S(=O)(=O)c4cc(C(=O)O)c(Cl)cc4Cl)CC3)nc(N)c2cc1OC | 52 µM
COc1cc2nc(N3CCN(C(=O)c4cccc(C#N)c4)CC3)nc(N)c2cc1OC | 82 µM
COc1cc2nc(N3CCN(S(=O)(=O)c4ccc(S(C)(=O)=O)cc4)CC3)nc(N)c2cc1OC | 17 µM
COc1cc2nc(N3CCN(S(=O)(=O)c4cc(Cl)ccc4Cl)CC3)nc(N)c2cc1OC | 60 µM
COc1cc2nc(N3CCN(C(=O)c4cccc5ccccc45)CC3)nc(N)c2cc1OC | 59 µM
COc1cc2nc(N3CCN(S(=O)(=O)c4ccc(OC(F)(F)F)cc4)CC3)nc(N)c2cc1OC | 25 µM
COc1cc2nc(N3CCN(S(=O)(=O)c4ccccc4[N+](=O)[O-])CC3)nc(N)c2cc1OC | 35 µM
COc1cc2nc(N3CCN(C(=O)c4ccc(C(C)(C)C)cc4)CC3)nc(N)c2cc1OC | 47 µM
COc1ccc(C(=O)N2CCN(c3nc(N)c4cc(OC)c(OC)cc4n3)CC2)cc1OC | 71 µM
COc1cc2nc(N3CCN(C(=O)c4ccc(N)cc4)CC3)nc(N)c2cc1OC | > 100 µM
CC(C)Oc1cc2nc(N3CCN(S(=O)(=O)c4ccc(-c5ccccc5)cc4)CC3)nc(N)c2cc1OC(C)C | 24 µM

SMILES | IC50
COc1cc2nc(N3CCN(S(=O)(=O)c4ccc(Br)cc4)CC3)nc(N)c2cc1OC | 20 µM
COc1cc2nc(N3CCN(S(=O)(=O)c4ccc([N+](=O)[O-])cc4)CC3)nc(N)c2cc1OC | 36 µM
COc1cc2nc(N3CCN(C(=O)c4ccc(Cl)cc4)CC3)nc(N)c2cc1OC | 60 µM
COc1cc2nc(N3CCN(C(=O)c4ccc(C#N)cc4)CC3)nc(N)c2cc1OC | 68 µM
COc1cc2nc(N3CCN(S(=O)(=O)c4c(C(C)C)cc(C(C)C)cc4C(C)C)CC3)nc(N)c2cc1OC | 24 µM
COc1cc2nc(N3CCN(S(=O)(=O)c4cc(F)c(Cl)c(C(=O)O)c4)CC3)nc(N)c2cc1OC | 56 µM
COc1cc2nc(N3CCN(S(=O)(=O)c4ccc(C(=O)O)cc4)CC3)nc(N)c2cc1OC | 53 µM
COc1cc2nc(N3CCN(S(=O)(=O)c4cccc([N+](=O)[O-])c4)CC3)nc(N)c2cc1OC | 32 µM
COc1cc2nc(N3CCN(C(=O)OCc4ccccc4)CC3)nc(N)c2cc1OC | 63 µM
COc1cc2nc(N3CCN(S(=O)(=O)c4ccc(C(F)(F)F)cc4)CC3)nc(N)c2cc1OC | 27 µM
COc1cc2nc(N3CCN(C(=O)c4ccc([N+](=O)[O-])cc4)CC3)nc(N)c2cc1OC | 75 µM
COc1cc2nc(N3CCN(S(=O)(=O)c4ccc(Cl)cc4)CC3)nc(N)c2cc1OC | 23 µM
COc1cc2nc(N3CCN(S(=O)(=O)c4ccc(C)cc4)CC3)nc(N)c2cc1OC | 30 µM
COc1cc2nc(N3CCN(S(=O)(=O)c4cccc5c(N(C)C)cccc45)CC3)nc(N)c2cc1OC | 29 µM
COc1cc2nc(N3CCN(C(=O)C4COc5ccccc5O4)CC3)nc(N)c2cc1OC (stereo not given) [DOXAZOSIN] | 45 µM

Now those with a lower IC50, led by results:

IC50 | SMILES
15 µM | COc1cc2nc(N3CCN(S(=O)(=O)c4ccc5ccccc5c4)CC3)nc(N)c2cc1OC
15 µM | COc1cc2nc(N3CCN(S(=O)(=O)c4ccc(I)cc4)CC3)nc(N)c2cc1OC
14 µM | COc1cc2nc(N3CCN(S(=O)(=O)c4cccc5ccccc45)CC3)nc(N)c2cc1OC
10 µM | COc1cc2nc(N3CCN(S(=O)(=O)c4ccc(-c5ccc(C(C)(C)C)cc5)cc4)CC3)nc(N)c2cc1OC
7.2 µM | COc1cc2nc(N3CCN(S(=O)(=O)c4ccc(-c5ccc(S(C)(=O)=O)cc5)cc4)CC3)nc(N)c2cc1OC
5.2 µM | COc1cc2nc(N3CCN(S(=O)(=O)c4ccc(-c5cc6ccccc6c6ccccc56)cc4)CC3)nc(N)c2cc1OC
4.2 µM | COc1cc2nc(N3CCN(S(=O)(=O)c4ccc(-c5ccccc5)cc4)CC3)nc(N)c2cc1OC
4.1 µM | COc1cc2nc(N3CCN(S(=O)(=O)c4ccc(C(C)(C)C)cc4)CC3)nc(N)c2cc1OC
3.5 µM | CCCCOc1cc2nc(N3CCN(S(=O)(=O)c4ccc(-c5ccccc5)cc4)CC3)nc(N)c2cc1OCCCC
3.4 µM | COc1cc2nc(N3CCN(S(=O)(=O)c4ccc(-c5ccc(C)cc5)cc4)CC3)nc(N)c2cc1OC
3.4 µM | CCCCc1ccc(-c2ccc(S(=O)(=O)N3CCN(c4nc(N)c5cc(OC)c(OC)cc5n4)CC3)cc2)cc1
3.3 µM | C=CCOc1cc2nc(N3CCN(S(=O)(=O)c4ccc(-c5ccccc5)cc4)CC3)nc(N)c2cc1OCC=C
3.3 µM | COc1cc2nc(N3CCN(S(=O)(=O)c4ccc(-c5ccc(C(F)(F)F)cc5)cc4)CC3)nc(N)c2cc1OC
2.5 µM | CCCOc1cc2nc(N3CCN(S(=O)(=O)c4ccc(-c5ccccc5)cc4)CC3)nc(N)c2cc1OCCC
